Laboratory results published in PubChem BioAssay.
Records with an inconclusive call do not appear.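 How the source made its calls, unless noted: active means viability increase at or above a cutoff of the median across tested compounds plus 3 SD (cut at about 8.5% in these data, passing the limit was not always enough); inconclusive means some gains above the cutoff, reason not given; inactive means the rest.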

What was measured:
[1] = OD615 S. cerevisiae growth inhibition, permissive medium, pilot counter-assay, permissive growth control for S. cerevisiae lifespan shortening project (AID 705;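 active means growth inhibition above 25% in both replicates, a cutoff set 3 SD above the mean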); details: OD615, 24 h, at 10 µM, stronger effect = higher value
In short: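 System: engineered DeaD yeast; Medium: permissive raffinose/galactose medium; Compound dosing: 10 µM single dose, 0.25% DMSO; Incubation: 4 h cell pre-growth, 24 h exposure at 30 °C; Technique: OD at 615 nm; Evaluation: growth inhibition from lowered OD615 after 24 h.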

[2] = Restrictive medium S. cerevisiae growth inhibition, OD615, pilot screen of yeast lifespan reduction project, restrictive growth control (AID 706;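 active means growth inhibition above a set limit, 3 SD over mean compound inhibition, in both replicates, cut at about 43% in these data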;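 further: modified DeaD lifespan yeast strain shifted to restrictive glucose medium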); details: OD615, 48 h, at 10 µM, stronger effect = higher value
In short: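 Material: modified S. cerevisiae; buffer or medium: CSMM-D glucose medium; doses: one concentration, 10 µM final, 0.25% DMSO; incubation: 48 h compound exposure at 30 °C; detection: optical density at 615 nm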

[3] = viability gain of MRP-1-high H69AR cells under doxorubicin, pilot screen, MRP-1 activator project, CellTiter-Glo, duplicate (AID 807); details: H69AR viability with doxorubicin, CellTiter-Glo luminescence; at 10 µM; stronger effect = higher value;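 further: compound pretreatment 18-22 h then 72 h combined with doxorubicin; 0% = doxorubicin alone and 100% = vehicle without doxorubicin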
[4] = growth suppression of beta-catenin knockout HCT116, pilot screen, human colon tumor cells (AID 823;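 active means cell viability at or below a set limit in both duplicate runs, the limit being the all-compound median minus 4 SD, cut at about 23% in these data, passing the limit was not always enough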;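 further: 0% = wells killed by 20 µM Hyamine and 100% = untreated DMSO cell wells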); details: CellTiter-Glo, 60 h, at 10 µM, stronger effect = lower value
[5] = growth suppression of PTEN-deleted HCT116, pilot screen, cell-based, HCT116 clonal line, CellTiter-Glo (AID 824;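 active means viability at or below 27.92% in each of two runs, the all-compound median minus 4 SD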;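 further: 0% = 20 µM Hyamine control and 100% = vehicle cell control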); details: 60 h, at 10 µM, stronger effect = lower value
[6] = inhibitors of the yeast RAM network, pilot screen, dse1pr::URA3 reporter, 5-FOA selection (AID 869;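 active means inhibition over a set limit, the all-compound mean plus 3 SD, in both replicate runs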;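 further: 0% = DMSO wells with no growth and 100% = 10 µM 1-NA-PP1 with full growth; RAM network block rescues cells from 5-FOA so hits raise OD615 growth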); details: S. cerevisiae dse1pr::URA3 5-FOA growth, OD615, 2 d; at 10 µM; stronger effect = higher value; strain carries analog-sensitive mutant Cbk1 kinase
[7] = RAM signaling pathway blockade in yeast – S. cerevisiae, Pdr1DBD-CYC8 efflux-inhibited sensitized strain, primary screen (AID 1298;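 active means RAM network inhibition above 8.4% in each of two replicates, 3 SD over the compound average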;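 further: 0% = DMSO untreated cells without growth and 100% = 10 µM 1-NA-PP1 full growth; higher means more yeast growth rescued from 5-FOA killing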); details: S. cerevisiae cbk1-as DSE1-URA3 strain, 5-FOA growth OD615, 2 d; at 50 µM; stronger effect = higher value

COc1ccc(C(=O)CCC(=O)N2CCN(c3ccc(N4CCOCC4)nn3)CC2)cc1
inactive: growth inhibition [1] 4.94% | growth inhibition [2] -0.495% | viability increase [3] -2.69% | viability [4] 102% | viability [5] 93.8% | inhibition [6] 1.65% | RAM network inhibition [7] 2.53%

CCN1CCN(C(=O)C2CCN(Cc3nc(-c4cccc(Cl)c4)oc3C)CC2)CC1
inactive: growth inhibition [1] -1.82% | growth inhibition [2] -14.3% | viability increase [3] -4.04% | viability [4] 69% | viability [5] 72.4% | inhibition [6] 0.9% | RAM network inhibition [7] 1.16%

CC(C)(C)Nc1ncnc2c1cnn2-c1ccccc1
inactive: growth inhibition [1] -3.38% | growth inhibition [2] 17.3% | viability increase [3] 2% | viability [4] 92.3% | viability [5] 90.3% | inhibition [6] 1.31% | RAM network inhibition [7] -2.37%

CC(C)C(=O)N1CCN(c2ccccc2N)CC1
inactive: growth inhibition [1] -9.49% | growth inhibition [2] -20.2% | viability increase [3] -1.42% | viability [4] 102% | viability [5] 95.8% | inhibition [6] 1.55% | RAM network inhibition [7] 1.34%

O=C(c1ccc(Cn2c(=O)[nH]c3ccccc3c2=O)cc1)N1CCN(c2ccccn2)CC1
inactive: growth inhibition [1] -11.8% | growth inhibition [2] -8.79% | viability increase [3] -2.12% | viability [4] 93.1% | viability [5] 78.6% | inhibition [6] 0.23% | RAM network inhibition [7] 8.38%

Cc1cc(C)c(S(=O)(=O)NCCCN2CCOCC2)cc1Br
inactive: growth inhibition [1] -7.38% | growth inhibition [2] -14.8% | viability increase [3] -2.34% | viability [4] 91.8% | viability [5] 90.9% | inhibition [6] 0.75% | RAM network inhibition [7] 0.92%

CC(/C=C/c1ccccc1)=N/O
inactive: growth inhibition [1] -2.33% | growth inhibition [2] 2.71% | viability increase [3] 0.26% | viability [4] 98.3% | viability [5] 106% | inhibition [6] -0.595% | RAM network inhibition [7] 4.55%

CC(C)N1CCc2c(sc(NC(=O)c3ccc(S(=O)(=O)N4CCOCC4)cc3)c2C#N)C1
inactive: growth inhibition [1] -4.83% | growth inhibition [2] -3.24% | viability increase [3] -2.2% | viability [4] 85.3% | viability [5] 86.3% | inhibition [6] 0.75% | RAM network inhibition [7] 1.3%

Cc1ccccc1OCC(=O)Nc1ccccc1N1CCOCC1
inactive: growth inhibition [1] -1.63% | growth inhibition [2] 6.71% | viability increase [3] -5.31% | viability [4] 91.7% | viability [5] 84.7% | inhibition [6] 1.22% | RAM network inhibition [7] 6.55%

COc1cc(C)c(S(=O)(=O)NCc2ccc3c(c2)OCO3)cc1C
inactive: growth inhibition [1] -2.38% | growth inhibition [2] 3% | viability increase [3] 0.6% | viability [4] 106% | viability [5] 102% | inhibition [6] -0.055% | RAM network inhibition [7] -0.06%

O=C(Cn1nc(-c2ccc(Cl)cc2)ccc1=O)NCC1CCCO1 (configuration not stated)
inactive: growth inhibition [1] -1.09% | growth inhibition [2] -10.1% | viability increase [3] -1.53% | viability [4] 92.5% | viability [5] 93.8% | inhibition [6] 1.24% | RAM network inhibition [7] 7.63%

COc1cc(C(=O)N2CCN(C(=O)c3ccco3)CC2)cc(OC)c1OC
inactive: growth inhibition [1] -7.33% | growth inhibition [2] -2.3% | viability increase [3] -0.58% | viability [4] 100% | viability [5] 97.5% | inhibition [6] 0.16% | RAM network inhibition [7] 6.85%

COc1ccc(NC(=O)Nc2ccc3nccnc3c2)cc1
inactive: growth inhibition [1] -13.5% | growth inhibition [2] -17.2% | viability increase [3] -4.49% | viability [4] 67.5% | viability [5] 68.7% | inhibition [6] 1.81% | RAM network inhibition [7] 3.72%

COc1cccc(-n2nnc3c(=O)n(C/C=C/c4ccccc4)cnc32)c1
inactive: growth inhibition [1] -5.38% | growth inhibition [2] -7.15% | viability increase [3] 0.57% | viability [4] 92.3% | viability [5] 86.9% | inhibition [6] 3.2% | RAM network inhibition [7] 2.07%

COc1cccc(-n2c(Cc3cc(=O)[nH]c(=O)[nH]3)nnc2SCC(=O)N2CCCCCC2)c1
inactive: growth inhibition [1] -10.1% | growth inhibition [2] -12.1% | viability increase [3] -0.94% | viability [4] 99.3% | viability [5] 98.5% | inhibition [6] -0.735% | RAM network inhibition [7] 7.07%

Cn1cccc1Cc1nnc(SCC(=O)Nc2ccc3c(c2)OCO3)n1-c1ccc(F)cc1
inactive: growth inhibition [1] 8.39% | growth inhibition [2] 14.1% | viability increase [3] -1.95% | viability [4] 90.4% | viability [5] 91.3% | inhibition [6] 1.56% | RAM network inhibition [7] 8.29%

CCCn1c(=S)[nH]c2cc(C(=O)NCC3CCCO3)ccc2c1=O (configuration not stated)
inactive: growth inhibition [1] -1.52% | growth inhibition [2] 7.49% | viability increase [3] 0.21% | viability [4] 104% | viability [5] 86.5% | inhibition [6] 1.96% | RAM network inhibition [7] 2.81%

Cn1nc(-c2ccc(Cl)cc2)c2cc(C(=O)N3CCN(c4ccccc4)CC3)sc21
inactive: growth inhibition [1] -0.325% | growth inhibition [2] -3.28% | viability increase [3] -5.26% | viability [4] 71.2% | viability [5] 72.2% | inhibition [6] 3.44% | RAM network inhibition [7] 5.19%

O=C1c2ccccc2C(Nc2cccnc2)N1Cc1ccc2c(c1)OCO2 (configuration not stated)
inactive: growth inhibition [1] 7.46% | growth inhibition [2] 3.33% | viability increase [3] -2.21% | viability [4] 94.1% | viability [5] 104% | inhibition [6] 0.205% | RAM network inhibition [7] 1.74%

COc1ccc(Cn2c(=O)[nH]c3cc(C(=O)NCCCN4CCCCC4)ccc3c2=O)cc1
inactive: growth inhibition [1] -4.93% | growth inhibition [2] -8.5% | viability increase [3] -2.31% | viability [4] 74.5% | viability [5] 77.4% | inhibition [6] 0.53% | RAM network inhibition [7] 4.83%

O=C(Cn1ncc2c(=O)oc3ccccc3c21)NCC1COc2ccccc2O1 (configuration not stated)
inactive: growth inhibition [1] 4.09% | growth inhibition [2] -10.9% | viability increase [3] -1.36% | viability [4] 103% | viability [5] 98.2% | inhibition [6] 2.72% | RAM network inhibition [7] 3.56%

Cc1ccc2cc(CCNC(=O)CC(C)C)c(=O)[nH]c2c1
inactive: growth inhibition [1] -7.75% | growth inhibition [2] -0.53% | viability increase [3] 0.14% | viability [4] 105% | viability [5] 103% | inhibition [6] 1.69% | RAM network inhibition [7] 3.87%

CC(=O)Oc1cccc(N2C(=O)C3C(C2=O)C2C=CC3C23CC3)c1 (configuration not stated)
inactive: growth inhibition [1] -8.98% | growth inhibition [2] -8.59% | viability increase [3] -0.99% | viability [4] 96.9% | viability [5] 101% | inhibition [6] 0.125% | RAM network inhibition [7] 0.63%

CC(=O)c1ccc(OCC(O)Cn2nnc3ccccc32)cc1 (configuration not stated)
inactive: growth inhibition [1] -15.7% | growth inhibition [2] -1.76% | viability increase [3] 0.2% | viability [4] 87.6% | viability [5] 97.9% | inhibition [6] 0.455% | RAM network inhibition [7] 7.79%

COc1ccc(Cc2nc(-c3ccc(-n4cccc4)cc3)no2)cc1OC
inactive: growth inhibition [1] -2.5% | growth inhibition [2] -10.8% | viability increase [3] 2.61% | viability [4] 28% | viability [5] 54.7% | inhibition [6] 4.33% | RAM network inhibition [7] 9.02%

COc1ccc(OC)c2sc(NC(=O)c3ccc(Br)s3)nc12
inactive: growth inhibition [1] -1.73% | growth inhibition [2] -13% | viability increase [3] -3.64% | viability [4] 85.1% | viability [5] 59.5% | inhibition [6] 2.71% | RAM network inhibition [7] 2.69%

O=C(CSc1nc2ccccc2c(=O)n1-c1ccccc1)N1CCN(CCO)CC1
inactive: growth inhibition [1] -8.67% | growth inhibition [2] -3.58% | viability increase [3] -2.9% | viability [4] 99.5% | viability [5] 98.6% | inhibition [6] 0.595% | RAM network inhibition [7] 1.04%

Cc1ccc(NC(=O)CSc2nnc(-c3ccncc3)n2N)cc1C
inactive: growth inhibition [1] -4.62% | growth inhibition [2] -3.02% | viability increase [3] -2.83% | viability [4] 97.8% | viability [5] 98.3% | inhibition [6] 1.71% | RAM network inhibition [7] 2.23%

CCC(CC)C(=O)NCc1ccccc1OC
inactive: growth inhibition [1] 4.68% | growth inhibition [2] -4.89% | viability increase [3] -0.51% | viability [4] 99.1% | viability [5] 101% | inhibition [6] 0.98% | RAM network inhibition [7] 2.02%

Cc1onc(-c2ccccc2Cl)c1C(=O)NCC1CCCO1 (configuration not stated)
inactive: growth inhibition [1] -0.6% | growth inhibition [2] 3.56% | viability increase [3] -1.44% | viability [4] 88.7% | viability [5] 95.8% | inhibition [6] 1.24% | RAM network inhibition [7] -0.74%

COc1ccc(N2CCN(Cc3nc4c(c(=O)[nH]c(=O)n4C)n3Cc3cccc(Cl)c3)CC2)cc1
inactive: growth inhibition [1] -9.21% | growth inhibition [2] -12.3% | viability increase [3] -3.93% | viability [4] 91.6% | viability [5] 77% | inhibition [6] 1.39% | RAM network inhibition [7] 1.83%

Cc1cc(C(=O)N2CCN(S(C)(=O)=O)CC2)cs1
inactive: growth inhibition [1] -7.07% | growth inhibition [2] -12.8% | viability increase [3] -1.25% | viability [4] 94.5% | viability [5] 88.9% | inhibition [6] 1.6% | RAM network inhibition [7] -0.04%

Cc1ccc(C)c(S(=O)(=O)NC(CC(C)C)C(=O)O)c1 (configuration not stated)
inactive: growth inhibition [1] -9.28% | growth inhibition [2] -29.3% | viability increase [3] -1.32% | viability [4] 105% | viability [5] 102% | inhibition [6] 1.69% | RAM network inhibition [7] 2.5%

COc1ccc(N2CSC3=C(C#N)C(c4ccc(OC)c(OC)c4)CC(=O)N3C2)c(OC)c1 (configuration not stated)
inactive: growth inhibition [1] 18.8% | growth inhibition [2] 22.1% | viability increase [3] -4.13% | viability [4] 79.5% | viability [5] 81.7% | inhibition [6] 1.88% | RAM network inhibition [7] 0.93%

CN(Cc1ccccc1)C(=O)c1ccc2c(c1)OCCO2
inactive: growth inhibition [1] -14.5% | growth inhibition [2] -4.09% | viability increase [3] -0.29% | viability [4] 89.5% | viability [5] 94.6% | inhibition [6] 1.48% | RAM network inhibition [7] 3.49%

CCn1c(CNC(=O)c2cccc(C)c2)nc2ccccc21
inactive: growth inhibition [1] -6.91% | growth inhibition [2] -5.74% | viability increase [3] -0.3% | viability [4] 99.6% | viability [5] 97.2% | inhibition [6] 2.5% | RAM network inhibition [7] 5%
